From ChEMBL document CHEMBL4811218, “Discovery and optimization of withangulatin A derivatives as novel glutaminase 1 inhibitors for the treatment of triple-negative breast cancer” (Eur J Med Chem, 2021)
Active and inactive are the calls of the source. The rule behind the calls is not given here.

Assays:
[1] = Toxicity in BALB/c nude mouse xenografted with human MDA-MB-231 cells assessed as kidney tissue damage at 25 to 50 mg/kg, ip administered every 3 days for 4 weeks; assay type: organism-based; details: in vivo, 672 h, dose 25-50 mg/kg
Outline: (§1)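 Xenograft-bearing nude mice (MDA-MB-231, s.c. right flank, treated from about 100 mm³) received 25 or 50 mg/kg i.p. every three days for four weeks. At the end mice were euthanized, and visceral organs were fixed in 4% paraformaldehyde for histopathology.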

MDA-MB-231 [2] = assay: Antitumor activity against human MDA-MB-231 cells xenografted in BALB/c nude mouse assessed as reduction in tumor volume at 25 to 50 mg/kg, ip administered every 3 days for 4 weeks; assay type: functional, organism-based; details: dose 25-50 mg/kg
Outline: (§2)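 Nude mice given 3×10^6 MDA-MB-231 cells in 200 µL PBS, injected subcutaneously into the right flank. Once tumors reached about 100 mm³, mice were randomized into four groups. Dosing was 25 or 50 mg/kg i.p. every three days for four weeks. Tumor volume, tumor weight and body weight were followed. n = 6, mean ± SD.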

[3] = Toxicity in BALB/c nude mouse xenografted with human MDA-MB-231 cells assessed as effect on body weight at 25 to 50 mg/kg, ip administered every 3 days for 4 weeks; assay type: organism-based; details: in vivo, 672 h, dose 25-50 mg/kg; outline: as §2
[4] = Toxicity in BALB/c nude mouse xenografted with human MDA-MB-231 cells assessed as spleen tissue damage at 25 to 50 mg/kg, ip administered every 3 days for 4 weeks; assay type: organism-based; details: in vivo, 672 h, dose 25-50 mg/kg; outline: as §1
MDA-MB-231 [5] = assay: Induction of apoptosis in human MDA-MB-231 cells assessed as necrotic cells at 320 nM incubated for 12 hrs by annexin V-FITC/PI based flow cytometric analysis (reference value: 0.1%); assay type: functional
Outline: (§3)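 Cells exposed to compound or 0.1% DMSO for 12 h at 37°C, then resuspended in PBS at 1×10^5 cells/mL. Stained with annexin V-FITC and PI for 20 min at room temperature in the dark, then analysed by flow cytometry. Quadrant percentages reported: lower right early apoptotic, upper right late apoptotic. n = 4, mean ± SD.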

MDA-MB-231 [6] = assay: Potency index, ratio of WA IC50 to compound IC50 for antiproliferative activity against human MDA-MB-231 cells after 24 hrs by MTT assay; assay type: functional
Outline: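 Ratio calculated from MTT IC50 values in MDA-MB-231 cells. Cells seeded at 5×10^3/well for 24 h, then treated 24 h at 0.078-10 µM with 0.1% DMSO as vehicle. Absorbance read at 570 nm after 4 h MTT and DMSO solubilization. Triplicate wells, at least three repeats.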

[7] = Toxicity in BALB/c nude mouse xenografted with human MDA-MB-231 cells assessed as lung tissue damage at 25 to 50 mg/kg, ip administered every 3 days for 4 weeks; assay type: organism-based; details: in vivo, 672 h, dose 25-50 mg/kg; outline: as §1
[8] = biological target: T1, Glutaminase kidney isoform, mitochondrial (Homo sapiens) (UniProt O94925); assay: Inhibition of GLS1 in human MDA-MB-231 cells assessed as reduction in glutamate production incubated for 12 hrs by Amplex red glutamic acid assay; assay type: cell-based; details: dose 40-640 nM
T1 sequence (whole entry): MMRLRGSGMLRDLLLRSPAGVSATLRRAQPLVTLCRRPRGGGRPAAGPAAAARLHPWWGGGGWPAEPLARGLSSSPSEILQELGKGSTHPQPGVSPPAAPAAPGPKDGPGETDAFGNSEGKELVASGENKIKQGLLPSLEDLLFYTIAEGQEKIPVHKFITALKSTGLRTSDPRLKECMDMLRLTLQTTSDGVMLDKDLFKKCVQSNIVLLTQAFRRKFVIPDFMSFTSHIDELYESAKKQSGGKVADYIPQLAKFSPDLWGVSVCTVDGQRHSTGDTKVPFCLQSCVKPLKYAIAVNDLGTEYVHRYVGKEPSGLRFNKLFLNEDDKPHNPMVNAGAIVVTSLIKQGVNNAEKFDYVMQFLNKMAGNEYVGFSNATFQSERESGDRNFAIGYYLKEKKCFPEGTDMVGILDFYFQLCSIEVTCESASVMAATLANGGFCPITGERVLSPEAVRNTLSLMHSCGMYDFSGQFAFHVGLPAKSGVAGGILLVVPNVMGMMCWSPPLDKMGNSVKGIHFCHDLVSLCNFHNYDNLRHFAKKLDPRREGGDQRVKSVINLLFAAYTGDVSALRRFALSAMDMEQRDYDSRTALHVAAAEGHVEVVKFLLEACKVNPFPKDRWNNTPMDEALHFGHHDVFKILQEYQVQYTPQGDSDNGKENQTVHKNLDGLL
Outline: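 MDA-MB-231 cells pre-cultured 24 h at 37°C, then given compound or 0.1% DMSO for a further 12 h. Cells washed in PBS and lysed in RIPA at 4°C. Glutamate in the lysate measured with an Amplex Red glutamic acid kit per the manufacturer's protocol.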

MDA-MB-231 [9] = assay: Antitumor activity against human MDA-MB-231 cells xenografted in BALB/c nude mouse assessed as tumor growth inhibition at 25 to 50 mg/kg, ip administered every 3 days for 4 weeks; assay type: functional, organism-based; details: dose 25-50 mg/kg; outline: as §2
MDA-MB-231 [10] = assay: Antiproliferative activity against human MDA-MB-231 cells after 24 hrs by MTT assay relative to control; assay type: functional
Outline: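 MDA-MB-231 cells kept in DMEM with 10% FBS at 37°C, 5% CO2. Seeded at 5×10^3 cells/well and left 24 h, then exposed to compounds at 0.078-10 µM for 24 h. 0.1% DMSO served as the vehicle control. MTT added for 4 h, formazan dissolved in DMSO, absorbance read at 570 nm. IC50 derived. Each run in triplicate, repeated at least three times.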

MDA-MB-231 [11] = assay: Induction of apoptosis in human MDA-MB-231 cells assessed as necrotic cells at 160 nM incubated for 12 hrs by annexin V-FITC/PI based flow cytometric analysis (reference value: 0.1%); assay type: functional; outline: as §3
MDA-MB-231 [12] = assay: Induction of apoptosis in human MDA-MB-231 cells assessed as late apoptotic cells at 640 nM incubated for 12 hrs by annexin V-FITC/PI based flow cytometric analysis (reference value: 0.7%); assay type: functional; outline: as §3
MDA-MB-231 [13] = assay: Induction of apoptosis in human MDA-MB-231 cells assessed as increase in cleaved caspase-9 expression after 12 hrs by Western blotting analysis; assay type: functional, cell-based; details: dose 160-640 nM
Outline: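 MDA-MB-231 cells exposed to graded concentrations or 0.1% DMSO; the methods state 24 h, the legend 12 h. Lysed in RIPA, 80 µg protein per lane on SDS-PAGE and transferred to PVDF. Probed overnight at 4°C for caspase-3, cleaved caspase-3, caspase-9 and cleaved caspase-9, with GAPDH as loading control. HRP secondaries, ECL detection, densitometry. n = 4.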

MDA-MB-231 [14] = assay: Induction of apoptosis in human MDA-MB-231 cells assessed as necrotic cells at 640 nM incubated for 12 hrs by annexin V-FITC/PI based flow cytometric analysis (reference value: 0.1%); assay type: functional; outline: as §3
MDA-MB-231 [15] = assay: Antitumor activity against human MDA-MB-231 cells xenografted in BALB/c nude mouse assessed as reduction in tumor weight at 25 to 50 mg/kg, ip administered every 3 days for 4 weeks; assay type: functional, organism-based; details: dose 25-50 mg/kg; outline: as §2
MDA-MB-231 [16] = assay: Induction of apoptosis in human MDA-MB-231 cells assessed as early apoptotic cells at 640 nM incubated for 12 hrs by annexin V-FITC/PI based flow cytometric analysis (reference value: 1.2%); assay type: functional; outline: as §3

## CC(=O)O[C@H]1C=C([C@H](C)[C@H]2CC(C)=C(C)C(=O)O2)[C@@]2(C)CC[C@H]3[C@@H](C[C@H]4O[C@]45[C@@H](OC(=O)CCCC(=O)Nc4ccc(N6CCOCC6)c(F)c4)C=CC(=O)[C@]35C)[C@@]12O
[1]
  Activity: Non-Toxic
MDA-MB-231 [2]
  Activity: Active
[3]
  Activity: Non-Toxic
[4]
  Activity: Non-Toxic
MDA-MB-231 [5]
  Activity: 0.1%
MDA-MB-231 [6]
  Ratio IC50: 20
[7]
  Activity: Non-Toxic
[8]
  inhibition: Dose-Dependent Effect
MDA-MB-231 [9]
  Activity: Active
MDA-MB-231 [10]
  inhibition (INH): 95.2%
MDA-MB-231 [11]
  Activity: 0.2%
MDA-MB-231 [12]
  Activity: 11.7%
MDA-MB-231 [13]
  Activity: Dose-Dependent Effect
MDA-MB-231 [14]
  Activity: 0.1%
MDA-MB-231 [15]
  Activity: Active
MDA-MB-231 [16]
  Activity: 28.5%
